From ChEMBL document CHEMBL3769357, “Phosphoramidate protides of five flavones and their antiproliferative activity against HepG2 and L-O2 cell lines” (Eur J Med Chem, 2016) come the findings set out here.

Each structure is given as a SMILES string.

The subject of experiment [1] is HepG2. Briefly: Antiproliferative activity against human HepG2 cells after 48 hrs by MTT assay. The conditions noted are these: HepG2, 48 h. The experiment is classed as functional, cell-based. The gist of the method:
(§1)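 After 48 h, MTT (5 mg/mL in PBS) added, 4 h at 37 °C, DMSO added, absorbance read at 570 nm. IC50 is the 50% growth-inhibition concentration, mean of three independent experiments.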
A general note: Tetrazolium assays rely on reduction of a dye to a coloured formazan, in cell work by metabolically active cells.

A short description of experiment [2]: Cytotoxicity against human LO2 cells after 48 hrs by MTT assay. The format is cell-based. The note with it: L02, 48 h. In short, it runs like this: as §1
Experiment [3] has as its system HepG2. The experiment in a line: Selectivity index, ratio of IC50 for human LO2 cells to human HepG2 cells.

Turning to `COC(=O)[C@@H](NP(=O)(Oc1ccccc1)Oc1cc(O)c2c(=O)cc(-c3ccc(O)cc3)oc2c1)C(C)C` (some centres not stated), the IC50 (as a rule, the concentration needed to halve the response being measured) in the experiment with HepG2 [1] worked out at 27.3 µM; in experiment [2], 26 µM. Moreover, in the experiment on HepG2 [3], the “Ratio IC50” value is 0.952.
For `COC(=O)[C@H](Cc1ccccc1)NP(=O)(Oc1ccccc1)Oc1cc(O)c2c(=O)cc(-c3ccc(O)cc3)oc2c1` (some centres not stated) the same measures were 36.6 µM, over 100 µM and over 2.732.
The like results for `COC(=O)CNP(=O)(Oc1ccccc1)Oc1cc(OC(C)=O)c2c(=O)cc(-c3ccc(OC(C)=O)cc3)oc2c1` (configuration not stated) were, in that order, 47.8 µM, over 100 µM and over 2.092.
The like results for `COC(=O)[C@H](Cc1ccccc1)NP(=O)(Oc1ccccc1)Oc1cc(OC(C)=O)c2c(=O)cc(-c3ccc(OC(C)=O)c(OC(C)=O)c3)oc2c1` (some centres not stated) were, in that order, 27.1 µM, 30.3 µM and 1.118.
For `COC(=O)[C@H](CC(C)C)NP(=O)(Oc1ccccc1)Oc1cc(OC(C)=O)c2c(=O)c(-c3ccc(OC(C)=O)cc3)coc2c1` (some centres not stated), the IC50 in the experiment on HepG2 [1] was 54 µM; in experiment [2] it was 60.1 µM. In addition, the “Ratio IC50” value in the experiment with HepG2 [3] is 1.113.
For `COC(=O)[C@@H](NP(=O)(Oc1ccccc1)Oc1cc(OC(C)=O)c2c(=O)cc(-c3ccc(OC(C)=O)cc3)oc2c1)C(C)C` (some centres not stated) the same measures were 18.4 µM, 29.4 µM and 1.59.
Consider `COC(=O)[C@H](C)NP(=O)(Oc1ccccc1)Oc1cc(O)c2c(=O)cc(-c3ccc(O)cc3)oc2c1` (some centres not stated), for which the 50% inhibitory concentration (IC50) with HepG2 [1] was 34.7 µM; in experiment [2], 35.3 µM. Further, the “Ratio IC50” value with HepG2 [3] is recorded as 1.017.
The like results for `COC(=O)[C@H](CC(C)C)NP(=O)(Oc1ccccc1)Oc1cc(OC(C)=O)c2c(=O)cc(-c3ccc(OC(C)=O)c(OC(C)=O)c3)oc2c1` (some centres not stated) were, in that order, 21 µM, 38.2 µM and 1.819.
Consider `COC(=O)CNP(=O)(Oc1ccccc1)Oc1ccc2c(=O)c(-c3ccc(OC(C)=O)cc3)coc2c1` (configuration not stated), for which the IC50 (in the experiment with HepG2 [1]; in experiment [2]) was over 100 µM throughout.
As for `COC(=O)[C@H](CC(C)C)NP(=O)(Oc1ccccc1)Oc1cc(O)c2c(=O)cc(-c3ccc(O)c(O)c3)oc2c1` (some centres not stated), the IC50 came out at 22.4 µM with HepG2 [1] and 34 µM in experiment [2]. In the experiment on HepG2 [3], the “Ratio IC50” value is 1.581.
The like results for `COC(=O)CNP(=O)(Oc1ccccc1)Oc1cc(O)c2c(=O)cc(-c3ccc(O)c(O)c3)oc2c1` (configuration not stated) were, in that order, 47.7 µM, 47.7 µM and 1.
For `COC(=O)[C@H](C)NP(=O)(Oc1ccccc1)Oc1cc(O)c2c(=O)cc(-c3ccccc3)oc2c1` (some centres not stated) the same measures were 35.3 µM, 62.3 µM and 1.765.
As for `COC(=O)[C@@H](NP(=O)(Oc1ccccc1)Oc1cc(O)c2c(=O)cc(-c3ccc(O)c(O)c3)oc2c1)C(C)C` (some centres not stated), the IC50 amounted to 16.6 µM with HepG2 [1] and 8.2 µM in experiment [2]. The “Ratio IC50” value with HepG2 [3] is recorded as 0.494.
The like results for `COC(=O)[C@H](C)NP(=O)(Oc1ccccc1)Oc1cc(OC(C)=O)c2c(=O)cc(-c3ccc(OC(C)=O)c(OC(C)=O)c3)oc2c1` (some centres not stated) were, in that order, 27.3 µM, 51.2 µM and 1.875.
Take `COC(=O)[C@H](Cc1ccccc1)NP(=O)(Oc1ccccc1)Oc1cc(O)c2c(=O)cc(-c3ccc(O)c(O)c3)oc2c1` (some centres not stated): the IC50 in the experiment with HepG2 [1] was 15.7 µM; in experiment [2] it was 39.1 µM. Besides, in the experiment on HepG2 [3], the “Ratio IC50” value is listed as 2.49.
For `COC(=O)[C@H](C)NP(=O)(Oc1ccccc1)Oc1cc(O)c2c(=O)c(-c3ccc(O)cc3)coc2c1` (some centres not stated) the same measures were 57.2 µM, 15.7 µM and 0.274.
Turning to `COC(=O)[C@H](Cc1ccccc1)NP(=O)(Oc1ccccc1)Oc1cc(OC(C)=O)c2c(=O)c(-c3ccc(OC(C)=O)cc3)coc2c1` (some centres not stated), the IC50 with HepG2 [1] was 63.2 µM; in experiment [2], over 100 µM. Further, in the experiment on HepG2 [3], the “Ratio IC50” value is reported as 1.582.
Take `COC(=O)[C@H](CC(C)C)NP(=O)(Oc1ccccc1)Oc1ccc2c(=O)c(-c3ccc(O)cc3)coc2c1` (some centres not stated): the values for the IC50 (in the experiment with HepG2 [1]; in experiment [2]) were 66 µM and 47.7 µM, respectively. Further, the “Ratio IC50” value in the experiment on HepG2 [3] came out at 0.723.
The like results for `O=c1cc(-c2ccc(O)c(O)c2)oc2cc(O)cc(O)c12` [LUTEOLIN] were, in that order, 34.7 µM, over 100 µM and over 2.882.
For `COC(=O)CNP(=O)(Oc1ccccc1)Oc1cc(O)c2c(=O)c(-c3ccc(O)cc3)coc2c1` (configuration not stated) the same measures were over 100 µM, 44.5 µM and under 0.445.
For `COC(=O)[C@H](CC(C)C)NP(=O)(Oc1ccccc1)Oc1cc(OC(C)=O)c2c(=O)cc(-c3ccc(OC(C)=O)cc3)oc2c1` (some centres not stated) the same measures were 22.1 µM, 59.8 µM and 2.706.
Take `COC(=O)[C@H](Cc1ccccc1)NP(=O)(Oc1ccccc1)Oc1cc(OC(C)=O)c2c(=O)cc(-c3ccc(OC(C)=O)cc3)oc2c1` (some centres not stated): the values for the IC50 (with HepG2 [1]; in experiment [2]) were 38.5 µM and 45.9 µM, respectively. For the same compound, the “Ratio IC50” value with HepG2 [3] is 1.192.
In the case of `C#Cc1cccc(Nc2ncnc3cc(OCCOC)c(OCCOC)cc23)c1` [ERLOTINIB], the IC50 in the experiment on HepG2 [1] turned out to be 5.8 µM; in experiment [2] it was 18.5 µM. Besides, the “Ratio IC50” value in the experiment with HepG2 [3] is reported as 3.19.
Take `COC(=O)[C@H](Cc1ccccc1)NP(=O)(Oc1ccccc1)Oc1cc(O)c2c(=O)c(-c3ccc(O)cc3)coc2c1` (some centres not stated): the IC50 (in the experiment on HepG2 [1]; in experiment [2]) was over 100 µM in each case.
On to `COC(=O)[C@H](Cc1ccccc1)NP(=O)(Oc1ccccc1)Oc1ccc2c(=O)c(-c3ccc(OC(C)=O)cc3)coc2c1` (some centres not stated), for which the IC50 in the experiment with HepG2 [1] was 60.2 µM; in experiment [2], over 100 µM. In the experiment with HepG2 [3], the “Ratio IC50” value was over 1.66.
For `COC(=O)[C@H](CC(C)C)NP(=O)(Oc1ccccc1)Oc1cc(O)c2c(=O)cc(-c3ccc(O)cc3)oc2c1` (some centres not stated) the same measures were 37.2 µM, 52.8 µM and 1.419.
The like results for `COC(=O)CNP(=O)(Oc1ccccc1)Oc1ccc2c(=O)c(-c3ccc(O)cc3)coc2c1` (configuration not stated) were, in that order, 48.8 µM, over 100 µM and 2.049.
In the case of `COC(=O)CNP(=O)(Oc1ccccc1)Oc1cc(O)c2c(=O)cc(-c3ccc(O)cc3)oc2c1` (configuration not stated), the IC50 with HepG2 [1] came out at 59.7 µM; in experiment [2], 71.5 µM. In addition, the “Ratio IC50” value in the experiment on HepG2 [3] is recorded as 1.198.
The like results for `COC(=O)[C@H](CC(C)C)NP(=O)(Oc1ccccc1)Oc1ccc2c(=O)c(-c3ccc(OC(C)=O)cc3)coc2c1` (some centres not stated) were, in that order, 60 µM, 44.8 µM and 0.747.
For `COC(=O)[C@H](C)NP(=O)(Oc1ccccc1)Oc1ccc2c(=O)c(-c3ccc(O)cc3)coc2c1` (some centres not stated) the same measures were 28.8 µM, 20.5 µM and 0.712.
Turning to `COC(=O)CNP(=O)(Oc1ccccc1)Oc1cc(O)c2c(=O)cc(-c3ccccc3)oc2c1` (configuration not stated), the figures for the IC50 (with HepG2 [1]; in experiment [2]) were 42.6 µM and 96.5 µM, respectively. In the experiment on HepG2 [3], the “Ratio IC50” value is on record as 2.265.
`COC(=O)[C@H](Cc1ccccc1)NP(=O)(Oc1ccccc1)Oc1ccc2c(=O)c(-c3ccc(O)cc3)coc2c1` (some centres not stated): the IC50 was found to be 52.1 µM in the experiment with HepG2 [1] and 39.3 µM in experiment [2]. Moreover, the “Ratio IC50” value in the experiment with HepG2 [3] is 0.754.
For `COC(=O)[C@@H](NP(=O)(Oc1ccccc1)Oc1cc(O)c2c(=O)cc(-c3ccccc3)oc2c1)C(C)C` (some centres not stated) the same measures were 21.1 µM, over 100 µM and over 5.
For `O=c1cc(-c2ccccc2)oc2cc(O)cc(O)c12` [CHRYSIN], the IC50 (with HepG2 [1]; in experiment [2]) was over 100 µM each time.
Take `COC(=O)CNP(=O)(Oc1ccccc1)Oc1cc(OC(C)=O)c2c(=O)c(-c3ccc(OC(C)=O)cc3)coc2c1` (configuration not stated): the IC50 with HepG2 [1] turned out to be 39.7 µM; in experiment [2], 55.2 µM. In addition, in the experiment with HepG2 [3], the “Ratio IC50” value worked out at 1.39.
On to `COC(=O)[C@H](CC(C)C)NP(=O)(Oc1ccccc1)Oc1cc(O)c2c(=O)cc(-c3ccccc3)oc2c1` (some centres not stated), for which the IC50 (with HepG2 [1]; in experiment [2]) was over 100 µM in each case.
With `COC(=O)[C@H](Cc1ccccc1)NP(=O)(Oc1ccccc1)Oc1cc(O)c2c(=O)cc(-c3ccccc3)oc2c1` (some centres not stated), the IC50 (in the experiment with HepG2 [1]; in experiment [2]) was over 100 µM each time.
In the case of `COC(=O)CNP(=O)(Oc1ccccc1)Oc1cc(OC(C)=O)c2c(=O)cc(-c3ccc(OC(C)=O)c(OC(C)=O)c3)oc2c1` (configuration not stated), the IC50 was found to be 26.4 µM with HepG2 [1] and 57.1 µM in experiment [2]. For the same compound, the “Ratio IC50” value in the experiment on HepG2 [3] worked out at 2.163.
In the case of `COC(=O)[C@H](CC(C)C)NP(=O)(Oc1ccccc1)Oc1cc(O)c2c(=O)c(-c3ccc(O)cc3)coc2c1` (some centres not stated), the IC50 was 72.3 µM in the experiment with HepG2 [1] and 48.2 µM in experiment [2]. Moreover, the “Ratio IC50” value with HepG2 [3] came to 0.667.
